# Article PMC9168489 (Proceedings of the National Academy of Sciences of the …, 2022)
# Where no end group is shown, it is not given here.
# Experiments:
# HTRA1 Lys305Ala = test: Tau digest with loop L3 mutant Lys305Ala; format: biochemical, human; details: 50 µM peptide
# Summary of the method: (§1)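 HTRA1 loop L3 point mutants were assayed by tau digestion, with or without 50 µM test peptides derived from the CAPN2 C terminus, to measure mutant activity.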
# HTRA1 Asn311Ala = test: Tau digest with loop L3 mutant Asn311Ala; format: biochemical, human; details: 50 µM peptide
# Summary of the method: as §1
# HTRA2 = test: Tau digest with HTRA2; format: biochemical, human; details: 0.5 µM HTRA2, 5 µM tau, 50 µM peptide, 50 mM Tris pH 8.0, 37 °C
# HTRA3 = test: Tau digest with HTRA3; format: biochemical, human; details: 0.5 µM HTRA3, 5 µM tau, 50 µM peptide, 50 mM Tris pH 8.0, 37 °C
# HTRA1ΔPDZ = test: Soluble tau digest with HTRA1ΔPDZ; format: biochemical, human; details: 50 µM peptide, 0.5 µM protease, 5 µM tau, 50 mM Tris pH 8.0, 37 °C; SDS-PAGE
# Summary of the method: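 Soluble tau (5 µM) digested by 0.5 µM protease (HTRA1ΔPDZ run alongside full-length HTRA1) in 50 mM Tris pH 8.0 at 37 °C. Peptides derived from the CAPN2 C terminus were added at 50 µM, with a no-peptide control. Samples were taken at several time points and tau cleavage was followed by SDS-PAGE.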
# HTRA1 [1] = test: Soluble tau digest with HTRA1; format: biochemical, human; details: SDS-PAGE; for activation of HTRA1 by CAPN2: 0.5 µM HTRA1, 5 µM tau, 50 mM Tris pH 8.0, 37 °C, CAPN2 titration
# tau fibrils [2] = test: Proteolysis of tau fibrils; format: biochemical; details: 2.5 µM tau fibrils, 2.5 µM HTRA1/HTRA1-CAPN2, 37 °C, 50 mM Tris HCl pH 8
# HTRA1 (human) = HTRA1 (human) (UniProt Q92743); test: ITC
# HTRA1 [3] = test: ITC of HTRA1SA and CAPN2CA; format: binding, human; details: 500 µM HTRA1SA in syringe titrated to 10 µM CAPN2CA, 50 mM bicine, 150 mM NaCl pH 9.0, 37 °C
# tau fibrils [4] = test: Sedimentation assay of tau fibrils; format: biochemical; details: no Ca^2+, ultracentrifugation
# Summary of the method: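 Tau fibrils were incubated with HTRA1SA alone, the HTRA1SA–CAPN2 complex, CAPN2 alone, or no protein, then ultracentrifuged. Total sample taken before centrifugation, pellet and supernatant fractions were resolved by SDS-PAGE and stained with Coomassie.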
# HTRA1 (HEK293 cells) = test: Coimmunoprecipitation of HTRA1 with CAPN2; format: cell-based, human; details: HEK293 lysates; Strep or Myc beads; n = 3
# tau = test: Soluble tau digest with CAPN2 alone; format: biochemical; details: buffers without Ca^2+
# Summary of the method: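 5 µM soluble tau was incubated with 0.5 µM CAPN2 in 50 mM Tris HCl, pH 8, at 37 °C. Aliquots were withdrawn at set time points and analysed by SDS-PAGE.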
# tau fibrils [5] = details: in the presence of Ca^2+; cited from earlier work
molecule,measurement,setting,value
LISWLSFSDL,activation of HTRA1 Lys305Ala,HTRA1 Lys305Ala,still allowed activation
same,activation of HTRA1 Asn311Ala,HTRA1 Asn311Ala,still allowed activation
same,effect on HTRA2 activity,HTRA2,HTRA2 weakly
same,effect on HTRA3 activity,HTRA3,activated HTRA3 strongly
LISWLSDSEL,activation of HTRA1ΔPDZ by peptides,HTRA1ΔPDZ,activated wild-type but not HTRA1ΔPDZ
LISWLCFSVL,activation of HTRA1ΔPDZ by peptides,HTRA1ΔPDZ,not activated
HTRA1–CAPN2 complexes: hetero-oligomeric complex consisting of the cysteine protease calpain 2 (CAPN2) and HTRA1,degradation of soluble tau,"HTRA1 [1]; 5 µM tau, 0.5 µM HTRA1, 0.5 µM CAPN2, 37 °C, 50 mM Tris HCl pH 8",degradation of soluble tau was improved
same,proteolysis of tau fibrils,tau fibrils [2],a slight decrease of HTRA1 activity
"CFD peptide, carboxyl terminus of complement factor D",Kd,HTRA1 (human),4 µM
"CAPN2: CAPN2 heterodimer consists of a cysteine protease and a regulatory subunit (protein, UniProt P17655 20-700; P04632 1-268, looked up) Calpain-2 catalytic subunit: SHDRAIKYLNQDYEALRNECLEAGTLFQDPSFPAIPSALGFKELGPYSSKTRGIEWKRPTEICADPQFIIGGATRTDICQGALGDCWLLAAIASLTLNEEILARVVPLNQSFQENYAGIFHFQFWQYGEWVEVVVDDRLPTKDGELLFVHSAEGSEFWSALLEKAYAKINGCYEALSGGATTEGFEDFTGGIAEWYELKKPPPNLFKIIQKALQKGSLLGCSIDITSAADSEAITFQKLVKGHAYSVTGAEEVESNGSLQKLIRIRNPWGEVEWTGRWNDNCPSWNTIDPEERERLTRRHEDGEFWMSFSDFLRHYSRLEICNLTPDTLTSDTYKKWKLTKMDGNWRRGSTAGGCRNYPNTFWMNPQYLIKLEEEDEDEEDGESGCTFLVGLIQKHRRRQRKMGEDMHTIGFGIYEVPEELSGQTNIHLSKNFFLTNRARERSDTFINLREVLNRFKLPPGEYILVPSTFEPNKDGDFCIRVFSEKKADYQAVDDEIEANLEEFDISEDDIDDGFRRLFAQLAGEDAEISAFELQTILRRVLAKRQDIKSDGFSIETCKIMVDMLDSDGSGKLGLKEFYILWTKIQKYQKIYREIDVDRSGTMNSYEMRKALEEAGFKMPCQLHQVIVARFADDQLIIDFDNFVRCLVRLETLFKIFKQLDPENTGTIELDLISWLCFSVL Calpain small subunit 1: MFLVNSFLKGGGGGGGGGGGLGGGLGNVLGGLISGAGGGGGGGGGGGGGGGGGGGGTAMRILGGVISAISEAAAQYNPEPPPPRTHYSNIEANESEEVRQFRRLFAQLAGDDMEVSATELMNILNKVVTRHPDLKTDGFGIDTCRSMVAVMDSDTTGKLGFEEFKYLWNNIKRWQAIYKQFDTDRSGTICSSELPGAFEAAGFHLNEHLYNMIIRRYSDESGNMDFDNFISCLVRLDAMFRAFKSLDKDGTGQIQVNIQEWLQLTMYS",Kd,HTRA1 [3],4 µM
same,activation of HTRA1 by CAPN2,HTRA1 [1],improved activation of HTRA1 by CAPN2 compared to the isolated C-terminal decapeptide
same,tau fibril dissociation (solubilization),"tau fibrils [4]; equimolar amounts, SDS-PAGE and Coomassie",Partial fibril dissociation
same,co-sedimentation with tau fibrils,tau fibrils [4],co-sedimentation of CAPN2 and fibrils
same,coimmunoprecipitation with HTRA1,HTRA1 (HEK293 cells),complex formation was supported by coimmunoprecipitations
same,digestion of tau by CAPN2,tau,does not digest tau
same,proteolysis of tau fibrils by CAPN2,tau fibrils [5],proteolyzes fibrils
CAPN2CA (protein) chain 1: SHDRAIKYLNQDYEALRNECLEAGTLFQDPSFPAIPSALGFKELGPYSSKTRGIEWKRPTEICADPQFIIGGATRTDICQGALGDAWLLAAIASLTLNEEILARVVPLNQSFQENYAGIFHFQFWQYGEWVEVVVDDRLPTKDGELLFVHSAEGSEFWSALLEKAYAKINGCYEALSGGATTEGFEDFTGGIAEWYELKKPPPNLFKIIQKALQKGSLLGCSIDITSAADSEAITFQKLVKGHAYSVTGAEEVESNGSLQKLIRIRNPWGEVEWTGRWNDNCPSWNTIDPEERERLTRRHEDGEFWMSFSDFLRHYSRLEICNLTPDTLTSDTYKKWKLTKMDGNWRRGSTAGGCRNYPNTFWMNPQYLIKLEEEDEDEEDGESGCTFLVGLIQKHRRRQRKMGEDMHTIGFGIYEVPEELSGQTNIHLSKNFFLTNRARERSDTFINLREVLNRFKLPPGEYILVPSTFEPNKDGDFCIRVFSEKKADYQAVDDEIEANLEEFDISEDDIDDGFRRLFAQLAGEDAEISAFELQTILRRVLAKRQDIKSDGFSIETCKIMVDMLDSDGSGKLGLKEFYILWTKIQKYQKIYREIDVDRSGTMNSYEMRKALEEAGFKMPCQLHQVIVARFADDQLIIDFDNFVRCLVRLETLFKIFKQLDPENTGTIELDLISWLCFSVL chain 2: MFLVNSFLKGGGGGGGGGGGLGGGLGNVLGGLISGAGGGGGGGGGGGGGGGGGGGGTAMRILGGVISAISEAAAQYNPEPPPPRTHYSNIEANESEEVRQFRRLFAQLAGDDMEVSATELMNILNKVVTRHPDLKTDGFGIDTCRSMVAVMDSDTTGKLGFEEFKYLWNNIKRWQAIYKQFDTDRSGTICSSELPGAFEAAGFHLNEHLYNMIIRRYSDESGNMDFDNFISCLVRLDAMFRAFKSLDKDGTGQIQVNIQEWLQLTMYS,activation of HTRA1 by CAPN2,HTRA1 [1],dose-dependent activation of HTRA1
"EWTDDDLVESL (not fully specified) [CCNH peptide, carboxyl terminus of cyclin H]",Kd,HTRA1 (human),40 µM
